Measurements pooled from the literature.
Compare with care: the assays were run in different laboratories.
Target: Focal adhesion kinase 1 (PTK2, Homo sapiens, UniProt Q05397)

COc1ccnn2ncc(-c3ccnc(N(C)C)n3)c12 — remaining signal (cell-free assay; 1 µM): 100%
Nc1nc(Nc2ccc(S(N)(=O)=O)cc2)nn1C(=O)c1c(F)cccc1F — remaining signal (cell-free assay; 0.5 µM): 95.5%
CCCS(=O)(=O)Nc1ccc(F)c(C(=O)c2c[nH]c3ncc(-c4ccc(Cl)cc4)cc23)c1F — inhibition (enzyme activity; inhibitor; 1 µM): < 10%
c1nc2c(Nc3ccc4c(c3)OCCO4)nc(Nc3ccc4c(c3)OCCO4)nc2[nH]1 — activity vs control (enzyme activity; inhibitor; 10 µM): 58%
CC(C)(C)c1nc2c(s1)c1nc(N)ncc1c1ccc(NS(=O)(=O)c3c(F)cccc3F)c(F)c12 — remaining activity (enzyme activity; inhibitor; radiometric; 1 µM): 99%
COc1cc2ncnc(Nc3ccc(Oc4ccccc4)cc3C)c2cc1OC — inhibition (enzyme activity; inhibitor; 1 µM): 5%
O=C(Nc1cnn(-c2csc(C(=O)NC3COC3)c2)c1)Nc1c(F)cccc1Cl — remaining activity (enzyme activity; inhibitor; 5 µM): 89%
CNCc1ccccc1-c1csc([C@@H](C)Nc2nc(C)nc3cc(OC)c(OC)cc23)c1 — remaining binding (cell-free assay; competition with immobilised ligand; 1 µM): 86%
Nc1ncnc2occ(-c3ccc(NC(=O)Nc4cc(C(F)(F)F)ccc4F)cc3)c12 — remaining signal (cell-free assay; inhibitor; 20 µM): 0.1%
C=CC(=O)Nc1cc(Nc2nccc(Nc3cc(Cl)c(F)cc3C(C)(C)O)n2)c(OC)cc1N1CC[C@@H](N(C)C)C1 — inhibition (enzyme activity; inhibitor; 1 µM): 74%
COc1cc(-c2cc(-c3ccc(N4CCNCC4)cc3)cnc2C)cc(OC)c1OC — inhibition (enzyme activity; inhibitor; 1 µM): 16%
O=c1nc(-c2ccccn2)sc2ccccc12 — remaining binding (binding; competition with immobilised ligand; 1 µM): 90%
COc1cc2nccc(Oc3ccc(NC(=O)c4c5n(n(-c6ccc(F)cc6)c4=O)CCCC5)cc3)c2cc1OC — inhibition (enzyme activity; inhibitor; 0.1 µM): -10%
N[C@@H]1CCN(c2nccc(-c3cnn4ncccc34)n2)C1 — remaining signal (cell-free assay; 1 µM): 97%
O=S(=O)(NC1CCC(c2cc(F)ccc2F)(S(=O)(=O)c2ccc(Cl)cc2)CC1)C(F)(F)F (stereo not drawn) — remaining binding (cell-free assay; competition with immobilised ligand; 1 µM): 90%
N#CCCc1ccc2c(c1)-c1[nH]c3ccc([N+](=O)[O-])cc3c1CC(=O)N2 — remaining signal (cell-free assay; 0.5 µM): 82.2%
Cc1cnn2ncc(-c3ccnc(N(C)C)n3)c2c1 — remaining signal (cell-free assay; 1 µM): 92%
CN1CC(Oc2cnc(C#N)cc2-c2ccn3nc(NC(=O)C4CC4)cc3c2)C1 — inhibition (enzyme activity; inhibitor; 1 µM): 1%
C[C@H](c1cccc(C#N)c1)n1cc(Cl)cc(C(N)=O)c1=N — remaining binding (cell-free assay; competition with immobilised ligand; 1 µM): 100%
Cc1[nH]c(/C=C2\C(=O)Nc3ccc(F)cc32)c(C)c1C(=O)N[C@H]1CCN(C(=O)N(C)C)C1 — remaining activity (enzyme activity; inhibitor; 1 µM): 27%
Oc1cccc(-c2nc(N3CCOCC3)c3oc4ncccc4c3n2)c1 — remaining signal (cell-free assay; 0.5 µM): 93.5%
CCCOc1ccc(OC)c(F)c1C(=O)c1ccc(C(=O)N[C@@H]2CNC[C@H]2NC(=O)c2ccc3[nH]ncc3c2)cc1 — remaining activity (enzyme activity; inhibitor; 10 µM): 103%
CC(=O)N1CCC(c2ccc(C(=O)NC(=N)N)cc2C(F)(F)F)CC1 — remaining binding (cell-free assay; competition with immobilised ligand; 1 µM): 100%
CCN(CC)c1ccc(C2=NNC(=O)CC2C)cc1[N+](=O)[O-] (stereo not drawn) — remaining activity (enzyme activity; inhibitor; 10 µM): 96%
C[C@@H]1CN(c2cc(-c3nn(C)c4ccc(OC5(C)CC5)cc34)ncn2)C[C@H](C)O1 — remaining binding (cell-free assay; competition with immobilised ligand; 1 µM): 95%
O=C(CSc1nc2nccnc2c(=O)n1CCc1ccccc1)Nc1nccs1 — inhibition (enzyme activity; inhibitor; 10 µM): 6%
Cc1nccc(COC(=O)N2C[C@@H]3[C@@H](CNC(=O)c4ccc5[nH]nnc5c4)[C@@H]3C2)n1 — remaining binding (cell-free assay; competition with immobilised ligand; 1 µM): 100%
Cc1ccc(Nc2nccc(N(C)c3ccc4c(C)n(C)nc4c3)n2)cc1S(N)(=O)=O — inhibition (enzyme activity; inhibitor; 0.3 µM): 4%
CCS(=O)(=O)c1cc2cc(C[C@](O)(CC(C)(C)c3ccc(F)cc3C(N)=O)C(F)(F)F)[nH]c2cn1 — remaining binding (cell-free assay; competition with immobilised ligand; 1 µM): 97%
Cc1cc(NC(=O)c2cccc3cc(-c4cccc5[nH]nc(N)c45)ccc23)ccc1F — activity vs control (enzyme activity; inhibitor; 0.1 µM): 98%
